Compound activity as filed in PubChem BioAssay.
The list is not random: actives were taken first. Their share in the collection is about 2.2%.
SIAE primary: blocks human sialic acid acetylesterase | Q9HAT2 | SIAE FP-Rh probe binding, fluorescence polarization | inhibition, % at 9.66 µM | hit rate 0.69% among 370,000 | AID 1053197;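 active means inhibition above a cutoff: mean of compounds within the control limits plus 3 SD of those, cut at about 17% in these data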;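 further: 0% = plate median of compound wells and 100% = probe without SIAE protein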
Target sequence (Q9HAT2 whole entry, looked up): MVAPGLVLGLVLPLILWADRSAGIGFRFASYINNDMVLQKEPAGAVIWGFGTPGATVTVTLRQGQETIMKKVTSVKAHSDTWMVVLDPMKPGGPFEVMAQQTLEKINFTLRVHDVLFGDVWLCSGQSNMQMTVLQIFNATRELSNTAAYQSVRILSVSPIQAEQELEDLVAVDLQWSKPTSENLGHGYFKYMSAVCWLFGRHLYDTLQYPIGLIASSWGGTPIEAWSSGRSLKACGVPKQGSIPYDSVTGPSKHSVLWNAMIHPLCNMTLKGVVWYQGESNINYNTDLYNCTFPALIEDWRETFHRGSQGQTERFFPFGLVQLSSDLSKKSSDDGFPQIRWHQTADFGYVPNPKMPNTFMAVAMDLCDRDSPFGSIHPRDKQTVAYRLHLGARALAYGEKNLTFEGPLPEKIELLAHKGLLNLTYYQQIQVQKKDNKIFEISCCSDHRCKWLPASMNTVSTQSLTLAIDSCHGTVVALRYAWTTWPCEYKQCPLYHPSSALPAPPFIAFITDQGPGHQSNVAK
TCR-CD3 inh: inhibitors of human TCR-CD3 interaction; TAMRA-labeled TCR probe fluorescence, biochemical; inhibition, % at 9.4 µM; hit rate 0.37% among 360,000; AID 651800;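 further: recombinant mutant TCR 2C K166C tagged with TAMRA read by polarization; 0% = receptor in buffer alone and 100% = receptor with positive control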
HTRA1 inh: HTRA1 (human) protease inhibition; recombinant HTRA1, FP-rhodamine activity-based probe, fluorescence polarization; inhibition, % at 5.96 µM; hit rate 0.5% among 340,000; AID 504803; in the data active means inhibition above about 36%;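 further: 0% = enzyme with DMSO and 100% = wells lacking enzyme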
TDP2 absorb: blocks human TDP2 phosphodiesterase activity; O95551; recombinant TDP2, T5PNP hydrolysis, p-nitrophenol absorbance 415 nm; inhibition, % at 12.8 µM; hit rate 0.34% among 370,000; AID 720702;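 active means inhibition above the mean of all tested compounds plus 3 SD, set per campaign, cut at about 25% in these data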;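 further: 0% = DMSO with enzyme and 100% = buffer with substrate but no TDP2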
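System – recombinant human TDP2 · Quantity – TDP2 enzyme at 120 nM final · Doses – single concentration, 12.8 µM nominal, with 1% DMSO · Incubation – 2 h at 37 °C · Measured by – epi absorbance of p-nitrophenol freed from T5PNP by hydrolysis · Read-out – % inhibition relative to enzyme-containing and enzyme-free wells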
LEDGF integ inh: blocks HIV-1 LEDGF/p75-dependent DNA integration; TR-FRET IN-LEDGF/p75 DNA integration, Eu/Cy5; inhibition, % at 3.7 µM; hit rate 0.64% among 370,000; AID 743269;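 active means inhibition above the screen-wide mean plus 3 SD, cut at about 13% in these data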;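 further: signal is the Cy5 over europium emission ratio at 671 and 618 nm; 0% = plate median of compound wells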
mABHD4 FP: inhibits mouse alpha/beta hydrolase domain 4. Q8VD66. purified mABHD4, FP-Rh probe fluorescence polarization. inhibition, % at 8.92 µM. hit rate 0.54% among 370,000;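 active means inhibition exceeding the mean over every tested compound plus 3 SD, cut at about 30% in these data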;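 further: 0% = plate median of compound wells and 100% = S159A mutant with DMSO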
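system = mouse ABHD4 enzyme, wild type | medium = HEPES pH 7.0, NaCl, Pluronic buffer | also added = FP-Rh probe | incubation = Enzyme–compound pre-incubation 45 min, then probe 60 min, both 25 °C | technique = fluorescence polarization, excitation 525 nm, emission 598 nm, BODIPY TMR filters | controls = S159A mutant high control, sample median low control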
HTRA1 conf: confirmation of human HTRA1 inhibitors; inhibition, % at 5.96 µM; recombinant HTRA1, FP-rhodamine activity-based probe, fluorescence polarization; hit rate 66% among 1,600; shares compounds with HTRA1 inh; AID 540248;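 active means mean inhibition over three repeats above a set limit taken from the earlier primary screen, cut at about 37% in these data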;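 further: 0% = HTRA1 with DMSO and 100% = wells lacking HTRA1; inhibitors block probe binding so polarization drops and inhibition rises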
BSA probe FL: interferes with TAMRA-BSA probe, flagging TCR-CD3 hits | shares compounds with TCR-CD3 inh | TAMRA-labeled BSA probe fluorescence counterscreen | inhibition, % at 9.4 µM | hit rate 10% among 1,200; in the data active means inhibition above about 23%;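 further: 0% = buffer low control and 100% = reference high control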
TCR-CD3 conf: confirmation of human TCR-CD3 interaction inhibitors; shares compounds with TCR-CD3 inh; TAMRA-labeled TCR probe fluorescence binding assay; inhibition, % at 9.4 µM; hit rate 48% among 1,200
mABHD4 conf: ABHD4 (mouse) inhibition, FP confirmation. hit rate 55% among 1,800. inhibition, % at 8.92 µM. purified mABHD4, FP-Rh probe fluorescence polarization. shares compounds with mABHD4 FP. AID 720658;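 active means mean inhibition across replicates above the hit cutoff set in the primary screen, cut at about 30% in these data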;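 further: 0% = wild-type ABHD4 with DMSO and 100% = catalytically dead S159A mutant with DMSO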
TDP2 confirm: human TDP2 inhibition, confirmation | shares compounds with TDP2 absorb | recombinant human TDP2, absorbance read-out | inhibition, % at 12.8 µM | hit rate 22% among 1,100; in the data active means inhibition above about 25%;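 further: 0% = vehicle with enzyme and 100% = no enzyme buffer only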
IN multimer act: counter-screen for LEDGF/p75 integration inhibitors: HIV-1 integrase multimerization activators. hit rate 17% among 2,000. TR-FRET HIV-1 integrase multimerization, biochemical. activation, % at 7.7 µM. shares compounds with LEDGF integ inh. AID 1053131; in the data active means activation above about 8.9%
TRFRET interf: optically interferes with TR-FRET readout in LEDGF counter-screen; shares compounds with LEDGF integ inh; TR-FRET optical interference counterscreen, HIV-1 IN multimerization; inhibition, % at 7.7 µM; 2,000 tested, under 10 active;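 active means inhibition above the mean over all tested compounds plus 3 SD, which no compound reached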;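 further: 0% = integrase with antibodies and DMSO and 100% = antibodies without integrase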
IN-LEDGF confirm: confirmation of HIV-1 LEDGF/p75-dependent integration inhibitors; shares compounds with LEDGF integ inh; TR-FRET LEDGF/p75-dependent HIV-1 integration, biochemical; inhibition, % at 3.7 µM; hit rate 36% among 2,000; AID 1053136; in the data active means inhibition above about 14%
SIAE confirm: human SIAE inhibition, confirmation; shares compounds with SIAE primary; SIAE FP-Rh activity-based probe, fluorescence polarization; inhibition, % at 9.66 µM; hit rate 13% among 2,300; AID 1117263;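 active means mean inhibition of the replicates above the hit cutoff set in the primary screen, cut at about 17% in these data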;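 further: 0% = SIAE with DMSO and probe and 100% = probe without SIAE; inhibitors lower polarization as more probe stays unbound to SIAE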
The depositor's hits bear a star; . = not tested or not shown. Unless noted, no stated cut-off is given here; in the data, active means inhibition above about 19%; inactive means the rest.

SMILES	SIAE primary	TCR-CD3 inh	HTRA1 inh	TDP2 absorb	LEDGF integ inh	mABHD4 FP	HTRA1 conf	SIAE confirm	others
COC(=O)[C@]12C[C@H](CC(=O)N3CCC(c4ccccc4)CC3)C(=O)N(CCC3=CCCCC3)C1=C[C@H](C(C)C)O[C@@H]2C1CC1	3	.	.	6	1	-2	.	.
C#CCn1cc(/C=N/Nc2nc3ccccc3[nH]2)c2ccccc21	55*	-5	43*	-4	-3	24	45*	61*
COC(=O)C1=C(C)OC(N)=C(C#N)C1c1cccnc1 (configuration not stated)	-1	4	6	1	-2	13	.	.
COc1ccc(OC)c(NC(=O)CSc2nncc3ccc(OC)c(OC)c23)c1	11	11	44*	-16	0	43*	2	.	mABHD4 conf=32*
O=C(O)C1CCN(c2ccc(Cl)nn2)CC1	1	-1	-3	0	0	1	.	.
CCOc1cccc(CNc2ccc(O)cc2)c1OCc1ccc(Cl)cc1	29*	16	49*	3	4	41*	19	8	mABHD4 conf=36*
COc1ccc(/C=N\NC(=O)c2cc(O)c(O)c(O)c2)cc1CN1CCN(c2ccc(F)cc2)CC1	30*	23*	83*	4	20*	29	78*	-7	BSA probe FL=-8;TCR-CD3 conf=23*;IN multimer act=37*;TRFRET interf=-188;IN-LEDGF confirm=38*
O=[N+]([O-])c1ccc(N/N=C/c2ccc(O)c(O)c2O)c(S(=O)(=O)N2CCOCC2)c1	28*	11	74*	-8	50*	37*	74*	-3	mABHD4 conf=58*;IN multimer act=3;TRFRET interf=-17;IN-LEDGF confirm=36*
Oc1ccc(NCc2ccc(OCc3ccccc3)cc2)cc1	29*	30*	47*	34*	7	53*	6	13	mABHD4 conf=19;TDP2 confirm=39*
Nc1c(N)c2ccccc2oc1=O	13	-2	-8	-7	-2	11	.	.
O=C(N/N=C\c1c(O)ccc2ccccc12)c1cncc(Br)c1	31*	1	53*	-9	-9	34*	50*	6	mABHD4 conf=25
C/C(=N/Nc1ccc([N+](=O)[O-])cc1)c1c[nH]c2ccccc12	34*	-11	46*	-7	7	27	81*	-6
COc1ccc(Br)cc1CNc1ccc(O)cc1	32*	31*	74*	6	11	65*	10	11	BSA probe FL=0;TCR-CD3 conf=3;mABHD4 conf=30*
CCOC(=O)CN1C(=O)S/C(=C\c2ccc(-c3ccc(C(=O)O)c(Cl)c3)o2)C1=O	1	3	-1	2	3	0	.	.
COC(=O)COc1ccc(C(c2c(C)[nH][nH]c2=O)c2c(C)[nH][nH]c2=O)cc1	4	1	-3	13	-4	1	.	.
COc1cc(C(C[N+](=O)[O-])c2c(C)cc3ccccn23)ccc1O (configuration not stated)	19*	7	40*	-1	-2	30*	40*	6	mABHD4 conf=13
O=C1C=CC(=O)c2c(O)c(CO)c(CO)c(O)c21	53*	78*	46*	28*	77*	62*	57*	44*	BSA probe FL=-3;TCR-CD3 conf=59*;IN multimer act=32*;TRFRET interf=-162;IN-LEDGF confirm=80*
O=C1c2ccccc2C(=O)c2c1cccc2N1CCCC1	0	-22	45*	13	30*	33*	49*	.	mABHD4 conf=57*;IN multimer act=3;TRFRET interf=-11;IN-LEDGF confirm=2
O=C1N2Cc3ccccc3C2CS(=O)(=O)N1CCc1ccccc1 (configuration not stated)	2	.	.	-4	4	-2	.	.
CCCCCC[C@@H](CCCc1ccccc1OC)CN(CCCC)S(C)(=O)=O	2	.	.	-6	2	-1	.	.
O=S(=O)(c1ccc(F)cc1)n1c(CN2CCOCC2)nc2ccccc21	1	.	.	2	-2	-5	.	.
COc1cc(/C=N/Nc2ccc([N+](=O)[O-])cc2S(=O)(=O)N2CCOCC2)cc(OC)c1OC	4	8	-4	-9	-1	3	.	.
Cc1ccc(/C=[N+](\[O-])c2ccc(N(C)C)cc2)c2nsnc12	9	8	38*	16	14*	30*	20	.	mABHD4 conf=-8;IN multimer act=10*;TRFRET interf=-38;IN-LEDGF confirm=11
O=C(CCc1nnc(-c2ccc(-c3ccccc3)cc2)o1)NCCc1ccccn1	-1	4	4	-3	2	7	.	.
O=S(=O)(c1ccc(-c2ccon2)s1)N1CCN(CCN2CCOCC2)CC1	-7	-5	5	-2	-4	8	.	.
SMILES	SIAE primary	TCR-CD3 inh	HTRA1 inh	TDP2 absorb	LEDGF integ inh	mABHD4 FP	HTRA1 conf	SIAE confirm	others
CS(=O)(=O)c1ccc(C(=O)Nc2nc(-c3ccco3)c(-c3ccco3)s2)cc1	47*	34*	5	7	89*	40*	.	3	BSA probe FL=-6;TCR-CD3 conf=3;mABHD4 conf=-16
Cc1ccc(NC(=O)CCS(=O)(=O)c2ccccc2)cc1C	7	.	.	11	-1	6	.	.
CC(C)(CN1CCCC1)NC(=O)C1CCC(=O)N(CCCN2CCOCC2)C1 (configuration not stated)	-3	9	7	1	4	6	.	.
CCOc1ccc(/C=N/NC(=S)NC2CC3C=CC2C3)cc1 (configuration not stated)	3	1	.	-15	-5	-5	.	.
CC(=O)Nc1ccc(S(=O)(=O)NC2=C(N3CCN(c4ccc(F)cc4)CC3)C(=O)c3ccccc3C2=O)cc1	25*	0	55*	36*	5	22	71*	24*	TDP2 confirm=30*
CCc1nc2ccc(C(=O)N(CC)CCN(C)C)cn2c1N(C=O)CCC(C)C	-2	-4	.	3	-1	3	.	.
CN(/N=C/c1ccc(O)cc1O)c1ncc(C(F)(F)F)cc1Cl	19*	-5	56*	13	2	7	89*	2
